# From ChEMBL document CHEMBL1133520, “Design, synthesis, and biological evaluation of potent and selective amidino bicyclic factor Xa inhibitors” (J Med Chem, 2000)
# “And” between values parts separate entries of the source, which are not always exact repeats. Equal values may be shown once.
# How the values were obtained:
# Coagulation factor X [1] = target: Coagulation factor X (Homo sapiens, UniProt P00742); assay: Binding affinity against human coagulation factor X
# Serine protease 1 = Serine protease 1 (Homo sapiens, UniProt P07477); assay: Binding affinity against human trypsin
# Method in brief: (§1)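 Human purified enzymes in 0.1 M sodium phosphate, 0.2 M NaCl, 0.5% PEG 6000, pH 7.4. Inhibitor at 0.00316–10 μM in 8 half-log steps. Substrate S2222 for fXa and trypsin, S2366 for thrombin. Hydrolysis rate read at 405 nm over 30 min, with uninhibited controls. Ki calculated from % activity, Km and substrate concentration. Run in duplicate against internal standards.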
# Prothrombin = Prothrombin (Homo sapiens, UniProt P00734); assay: Binding affinity against human thrombin; method in brief: as §1
# [2] = plasma clearance in dog; type: ADME, organism-based, Canis lupus familiaris
# Method in brief: (§2)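 Given intravenously (rabbit: 10 mg/kg/h infusion over 60 min; dog: iv). Plasma protein-precipitated with acetonitrile; quantitation limit 5 nM. Noncompartmental fit. Half-life by nonlinear regression, AUC by trapezoidal rule. Clearance = dose/AUC0→∞. Vdss = Cl × MRT, with MRT = AUMC/AUC.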
# [3] = Cmax values of the compound; type: ADME, organism-based; conditions: in vivo; method in brief: as §2
# [4] = Distribution volume at steady state in dog; type: ADME, organism-based, Canis lupus familiaris; conditions: in vivo, read-out: Vdss; method in brief: as §2
# [5] = (§3) Half life period of the compound; type: ADME; method in brief: as §2
# [6] = as §3; type: ADME; method in brief: as §2; remark: listed apart in the source
# Coagulation factor X [7] = target: T1, Coagulation factor X (Oryctolagus cuniculus, UniProt O19045); assay: Binding affinity against fXa from rabbit purified enzyme
# T1 sequence (O19045 whole entry): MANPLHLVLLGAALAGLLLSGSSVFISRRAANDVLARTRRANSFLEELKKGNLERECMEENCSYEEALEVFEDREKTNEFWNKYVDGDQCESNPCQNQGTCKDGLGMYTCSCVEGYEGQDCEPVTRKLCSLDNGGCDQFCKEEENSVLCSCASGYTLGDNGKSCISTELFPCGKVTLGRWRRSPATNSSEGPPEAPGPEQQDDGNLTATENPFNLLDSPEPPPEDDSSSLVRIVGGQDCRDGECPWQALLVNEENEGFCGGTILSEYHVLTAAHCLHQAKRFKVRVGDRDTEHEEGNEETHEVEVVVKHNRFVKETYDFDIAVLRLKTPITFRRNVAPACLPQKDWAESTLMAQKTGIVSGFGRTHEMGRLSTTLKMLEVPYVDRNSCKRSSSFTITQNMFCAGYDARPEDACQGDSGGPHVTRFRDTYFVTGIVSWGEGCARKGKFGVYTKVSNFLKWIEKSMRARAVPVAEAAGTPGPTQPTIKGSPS
# Oryctolagus cuniculus [8] = species on record: Oryctolagus cuniculus; assay: Tested for inhibition of thrombus formation using arterio-venous shunt device in rabbit; type: functional
# Method in brief: (§4)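 Rabbit arteriovenous shunt containing silk thread; blood circulated 40 min, then the thread and thrombus were weighed. Compound or saline vehicle infused iv via jugular vein from 1 h before circulation through the end (100 min total). Percent inhibition of thrombus weight per treatment group; ID50 estimated by linear regression.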
# Coagulation factor X [9] = target: T1, Coagulation factor X; assay: Binding affinity against Coagulation factor X from rabbit purified enzyme
# Oryctolagus cuniculus [10] = assay: Tested for inhibition of thrombus formation using arterio-venous shunt device in rabbit at 0.008-1 mg/kg/h; type: functional; method in brief: as §4
# [11] = plasma clearance in rabbit
# Oryctolagus cuniculus [12] = species on record: Oryctolagus cuniculus; assay: Distribution volume at steady state in rabbit; conditions: in vivo, read-out: Vdss
# Sequence of Serine protease 1 (P07477 whole entry): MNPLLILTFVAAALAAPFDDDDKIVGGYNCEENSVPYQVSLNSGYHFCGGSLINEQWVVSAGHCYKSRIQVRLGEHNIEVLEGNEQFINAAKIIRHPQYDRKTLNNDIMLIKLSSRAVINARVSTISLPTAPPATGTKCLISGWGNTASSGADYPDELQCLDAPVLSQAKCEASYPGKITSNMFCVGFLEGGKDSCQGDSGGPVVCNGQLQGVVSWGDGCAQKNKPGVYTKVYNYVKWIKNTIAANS
# Sequence of Coagulation factor X (Homo sapiens, UniProt P00742) (P00742 41-179 limits assumed): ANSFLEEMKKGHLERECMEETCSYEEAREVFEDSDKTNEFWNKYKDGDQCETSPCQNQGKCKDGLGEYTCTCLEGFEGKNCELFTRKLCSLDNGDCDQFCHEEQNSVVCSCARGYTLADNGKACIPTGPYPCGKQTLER
# Sequence of Coagulation factor X (Homo sapiens, UniProt P00742) (P00742 235-488 limits assumed): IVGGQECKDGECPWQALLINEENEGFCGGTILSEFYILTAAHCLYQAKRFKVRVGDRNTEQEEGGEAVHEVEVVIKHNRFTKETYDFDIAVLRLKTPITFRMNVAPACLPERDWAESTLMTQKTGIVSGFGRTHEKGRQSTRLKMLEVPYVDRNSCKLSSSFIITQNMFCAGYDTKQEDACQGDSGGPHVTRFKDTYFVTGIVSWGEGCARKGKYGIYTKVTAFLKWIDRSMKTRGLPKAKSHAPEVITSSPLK
SMILES,Ki (Coagulation factor X [1]),Ki (Serine protease 1),Ki (Prothrombin),also measured
N=C(N)c1ccc2cnn(CC(=O)Nc3ccc(-c4ccccc4S(N)(=O)=O)cn3)c2c1,3.1 nM,41 nM,6800 nM,–
N=C(N)c1ccc2[nH]cc(CC(=O)Nc3ccc(-c4ccccc4S(N)(=O)=O)cc3F)c2c1,3.1 nM,270 nM,2100 nM,clearance [2]: 18.3 mL/min/kg; Cmax [3]: 1630 nM; Vd [4]: 0.87 L/kg; half-life [5]: 2.5 h
N=C(N)c1ccc2c(c1)ncn2CC(=O)c1ccc(-c2ccccc2)cc1,–,–,> 21000 nM,–
CCOC(=O)C(CCc1ccc(C(=N)N)cc1)Cn1cnc2ccc(C(=N)N)cc21 (stereo not drawn),11900 nM,–,> 21000 nM,–
N=C(N)c1ccc2[nH]cc(CC(=O)Nc3ccc(-c4ccccc4S(N)(=O)=O)cc3)c2c1,–,160 nM,1600 nM and 900 nM,clearance [2]: 20.3 mL/min/kg; Cmax [3]: 1510 nM and 8700 nM; half-life [6]: 1.22 h; Vd [4]: 0.38 L/kg; Ki (Coagulation factor X [7]): 6 nM; ID50 (Oryctolagus cuniculus [8]): 1.7 µM/h/kg; half-life [5]: 0.79 h
N=C(N)c1ccc2[nH]cc(CC(=O)Nc3ccc(-c4ccccc4S(N)(=O)=O)cc3Cl)c2c1,0.7 nM,140 nM,500 nM,clearance [2]: 50 mL/min/kg; Cmax [3]: 650 nM; Vd [4]: 2.01 L/kg; Ki (Coagulation factor X [9]): 0.79 nM; ID50 (Oryctolagus cuniculus [8]): 0.35 µM/h/kg; half-life [5]: 1.75 h
Cc1cc(-c2ccccc2S(N)(=O)=O)ccc1NC(=O)Cc1c[nH]c2ccc(C(=N)N)cc12,2.3 nM,340 nM,1000 nM,–
CN(C(=O)Cc1c[nH]c2ccc(C(=N)N)cc12)c1ccc(-c2ccccc2S(N)(=O)=O)cc1,41 nM,600 nM,14000 nM,–
N=C(N)c1ccc2[nH]cc(CC(=O)Nc3ccc(-c4ccccc4S(N)(=O)=O)cn3)c2c1,0.92 nM and 0.44 nM,150 nM,2100 nM,clearance [2]: 61.7 mL/min/kg; Cmax [3]: 2200 nM; Vd [4]: 1.9 L/kg; Ki (Coagulation factor X [9]): 0.93 nM; ID50 (Oryctolagus cuniculus [8]): 0.3 µM/h/kg; half-life [5]: 0.4 h
CNS(=O)(=O)c1ccccc1-c1ccc(NC(=O)Cc2c[nH]c3ccc(C(=N)N)cc23)cc1,3.4 nM,120 nM,900 nM,–
CN(C)S(=O)(=O)c1ccccc1-c1ccc(NC(=O)Cc2c[nH]c3ccc(C(=N)N)cc23)cc1,7 nM,390 nM,1700 nM,–
CCOC(=O)C(CCc1ccc(C(=N)N)cc1)Cn1cnc2cc(C(=N)N)ccc21 (stereo not drawn),2200 nM,–,> 21000 nM,–
N=C(N)c1ccc2ncn(CC(=O)c3ccc(-c4ccccc4S(N)(=O)=O)cc3)c2c1,240 nM,300 nM,2800 nM,–
CCOC(=O)C(CCc1cccc(C(=N)N)c1)Cn1cnc2cc(C(=N)N)ccc21 (stereo not drawn),–,220 nM,2000 nM,–
N=C(N)c1ccc2c(c1)ncn2CC(=O)Nc1ccc(-c2ccccc2)cc1,3900 nM,> 2500 nM,12500 nM,–
N=C(N)c1ccc2c(c1)ncn2CC(=O)Nc1ccc(-c2ccccc2S(N)(=O)=O)cc1,400 nM,130 nM,2700 nM,–
N=C(N)c1ccc2[nH]cc(CC(=O)Nc3ccc(-c4ccccc4S(N)(=O)=O)cc3Br)c2c1,0.32 nM,120 nM,200 nM,clearance [2]: 22.3 mL/min/kg; Cmax [3]: 1430 nM; Vd [4]: 0.67 L/kg; Ki (Coagulation factor X [9]): 0.9 nM; ID50 (Oryctolagus cuniculus [10]): 0.14 µM/h/kg; half-life [5]: 1.8 h
CCOC(=O)C(CCc1cccc(C(=N)N)c1)Cn1cnc2ccc(C(=N)N)cc21 (stereo not drawn),700 nM,820 nM,1900 nM,–
N=C(N)c1ccc2[nH]cc(CC(=O)Nc3ccc(-c4ccccc4S(N)(=O)=O)cc3I)c2c1,0.6 nM,240 nM,200 nM,–
Cn1cc(CC(=O)Nc2ccc(-c3ccccc3S(N)(=O)=O)cn2)c2cc(C(=N)N)ccc21,89 nM,1500 nM,21000 nM,–
CCNS(=O)(=O)c1ccccc1-c1ccc(NC(=O)Cc2c[nH]c3ccc(C(=N)N)cc23)cc1,4.1 nM,160 nM,800 nM,–
CCCNS(=O)(=O)c1ccccc1-c1ccc(NC(=O)Cc2c[nH]c3ccc(C(=N)N)cc23)cc1,8 nM,180 nM,400 nM,–
N=C(N)c1ccc2ncn(CC(=O)Nc3ccc(-c4ccccc4S(N)(=O)=O)cc3)c2c1,2.4 nM,47 nM,2200 nM,Cmax [3]: 3850 nM; half-life [6]: 0.96 h; clearance [11]: 73.3 mL/min/kg; Vd (Oryctolagus cuniculus [12]): 3.04 L/kg
N=C(N)c1ccc2ncn(CC(=O)c3ccc(-c4ccccc4)cc3)c2c1,120 nM,320 nM,1200 nM,–
N=C(N)c1ccc2ncn(CC(=O)Nc3ccc(-c4ccccc4)cc3)c2c1,220 nM,480 nM,4700 nM,–
"N=C(N)c1ccc2c(c1)C(CC(=O)Nc1ccc(-c3ccccc3S(N)(=O)=O)cc1)CN2 (single isomer, unassigned; (+))",0.71 nM,140 nM,1500 nM,–
"N=C(N)c1ccc2c(c1)C(CC(=O)Nc1ccc(-c3ccccc3S(N)(=O)=O)cc1)CN2 (single isomer, unassigned; (-))",52 nM,400 nM,17000 nM,–
